One data set addresses Mu-type opioid receptor (Homo sapiens, UniProt P35372). Nature of the data set: Displacement of [3H]DPN from recombinant human mu opioid receptor expressed in CHOK1 cell membranes. The essentials:
(§1)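 Competition binding with the radioligand [3H]-DPN on membranes from CHO-K1 cells stably transfected with human recombinant μ or δ opioid receptor or guinea pig κ opioid receptor. Affinity is reported as pKi.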
In general terms: Loss of bound radioactivity is the signal in a displacement assay; it reports binding, not function.

For data set [1], the target named is Delta-type opioid receptor (Homo sapiens, UniProt P41143). The data set can be described thus: Displacement of [3H]DPN from recombinant human delta opioid receptor expressed in CHOK1 cell membranes. The essentials:
as §1

Data set [2] addresses Kappa-type opioid receptor (Cavia porcellus, UniProt P41144). Nature of the data set: Displacement of [3H]DPN from guinea pig kappa opioid receptor expressed in CHOK1 cell membranes. The essentials: as §1
Data set [3] has as its system Liver. Nature of the data set: Half life in rat liver microsomes. Format: ADME, microsome. Conditions: microsomes.
Data set [4] has as its system Liver. Nature of the data set: (§2) Half life in dog liver microsomes. The class given is ADME, Canis lupus familiaris, microsome. Conditions: microsomes. A general note: Liver microsomes are a subcellular fraction often used to study metabolism.
The nature of data set [5]: (§3) Half life in human liver microsomes. The class given is ADME, microsome. Conditions: liver microsomes.
Data set [6] has as its system Liver. Described as §3. The class given is ADME, microsome. As to conditions: microsomes.
Data set [7] can be described thus: as §2. Format: ADME, Canis lupus familiaris, microsome. As to conditions: liver microsomes.

Bounds are passed on as bounds.

Sequence of Delta-type opioid receptor (P41143 whole entry): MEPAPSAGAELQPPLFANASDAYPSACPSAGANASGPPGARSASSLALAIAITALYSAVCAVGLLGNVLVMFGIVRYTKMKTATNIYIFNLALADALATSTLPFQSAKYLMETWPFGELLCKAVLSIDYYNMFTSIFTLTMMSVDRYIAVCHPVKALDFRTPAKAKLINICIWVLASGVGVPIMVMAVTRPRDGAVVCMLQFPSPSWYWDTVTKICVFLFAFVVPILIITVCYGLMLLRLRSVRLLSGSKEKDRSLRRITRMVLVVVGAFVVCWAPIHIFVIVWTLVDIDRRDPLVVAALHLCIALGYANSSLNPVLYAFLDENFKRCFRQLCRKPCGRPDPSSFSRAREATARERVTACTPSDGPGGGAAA
Sequence of Kappa-type opioid receptor (P41144 whole entry): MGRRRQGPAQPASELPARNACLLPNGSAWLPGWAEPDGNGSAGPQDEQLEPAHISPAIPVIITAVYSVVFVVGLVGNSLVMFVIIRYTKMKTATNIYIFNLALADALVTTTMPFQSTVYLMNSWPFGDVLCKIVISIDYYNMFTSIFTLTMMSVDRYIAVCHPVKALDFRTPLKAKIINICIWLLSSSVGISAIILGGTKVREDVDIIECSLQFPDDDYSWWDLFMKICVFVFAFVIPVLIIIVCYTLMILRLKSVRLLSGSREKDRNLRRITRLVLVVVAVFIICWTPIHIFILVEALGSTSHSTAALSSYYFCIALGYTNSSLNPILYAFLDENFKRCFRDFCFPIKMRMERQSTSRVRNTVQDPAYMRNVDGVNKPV
Sequence of Mu-type opioid receptor (P35372 whole entry): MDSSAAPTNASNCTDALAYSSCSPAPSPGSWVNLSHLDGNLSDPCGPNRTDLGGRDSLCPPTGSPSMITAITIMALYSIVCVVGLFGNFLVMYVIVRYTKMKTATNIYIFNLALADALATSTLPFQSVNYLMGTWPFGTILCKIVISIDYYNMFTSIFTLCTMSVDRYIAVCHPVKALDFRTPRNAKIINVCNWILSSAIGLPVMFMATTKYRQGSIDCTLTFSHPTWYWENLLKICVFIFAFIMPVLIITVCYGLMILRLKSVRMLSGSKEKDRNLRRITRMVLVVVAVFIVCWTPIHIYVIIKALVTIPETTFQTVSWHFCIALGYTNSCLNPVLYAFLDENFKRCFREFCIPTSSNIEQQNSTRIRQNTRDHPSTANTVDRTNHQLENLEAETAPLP

The term Ki denotes a dissociation constant, usually derived from enzyme kinetics or from competition with a known ligand. One may read the half-life as the time in which the quantity being followed falls by half. With `NC(=O)c1cccc(C2C[C@H]3CC[C@H](C2)N3CCCc2ccccc2)c1` (relative stereo; 24a), the Ki at Mu-type opioid receptor is 0.126 nM; in data set [1], 1.26 nM; in data set [2] it was 0.158 nM. In addition, the t1/2 in the data set with Liver [3] and with Liver [4] was > 90 min each time. Further, the half-life in data set [5] is > 90 min.
Take `O=C1c2ccccc2C(=O)N1CCCCN1[C@@H]2CC[C@@H]1CC(c1cccc(O)c1)C2` (relative stereo; 21b): the Ki was 39.8 nM on Mu-type opioid receptor, 794 nM in data set [1] and 79.4 nM in data set [2]. The results for the t1/2 in the data set on Liver [3], in the data set on Liver [4] and in the data set on Liver [6] were 21 min, 12 min and 38 min, respectively.
Consider `CCCCCCCN1[C@@H]2CC[C@@H]1CC(c1cccc(O)c1)C2` (relative stereo; 17b), for which the Ki at Mu-type opioid receptor is 20 nM; in data set [1] it was 251 nM; in data set [2], 25.1 nM. The t1/2 is reported as 2 min in the data set on Liver [3], 9 min with Liver [4] and 2 min in the data set on Liver [6].
Consider `CCCCCCCN1[C@@H]2CC[C@@H]1CC(c1cccc(C(N)=O)c1)C2` (stereo partly specified), for which the Ki at Mu-type opioid receptor was 31.6 nM; in data set [1], 501 nM. For the same molecule, the figures for the t1/2 in the data set on Liver [3], with Liver [4] and with Liver [6] were 7 min, 2 min and 10 min, respectively.
With `NC(=O)c1cccc(C2C[C@H]3CC[C@H](C2)N3Cc2c(F)cccc2F)c1` (relative stereo; 26a), the results for the Ki (at Mu-type opioid receptor; in data set [1]; in data set [2]) were 31.6 nM, 316 nM and 15.8 nM, respectively. The t1/2 with Liver [3] came to 26 min. The half-life in data set [7] and in data set [5] was > 90 min each time.
With `CCCCCCCN1[C@@H]2CC[C@@H]1CC(c1cccc(C(N)=O)c1)C2` (relative stereo), the Ki was 0.398 nM on Mu-type opioid receptor, 3.16 nM in data set [1] and 0.398 nM in data set [2]. Further, the t1/2 in the data set on Liver [3] was > 90 min; with Liver [4] it was 20 min; with Liver [6], 40 min.
Consider `NC(=O)c1cccc(C2C[C@H]3CC[C@H](C2)N3CC(O)Cc2ccccc2)c1` (relative stereo), for which the Ki on Mu-type opioid receptor was 0.251 nM; in data set [1], 3.98 nM; in data set [2] it was 0.316 nM. The t1/2 in the data set on Liver [3] is 31 min. The half-life in data set [7] and in data set [5] was > 90 min in each case.

Source of the values: ChEMBL document CHEMBL4020770, “Discovery of N-substituted-endo-3-(8-aza-bicyclo[3.2.1]oct-3-yl)-phenol and -phenyl carboxamide series of μ-opioid receptor antagonists” (Bioorg Med Chem Lett, 2017).
